Screens (PubChem BioAssay)
eIF4H FP inh: inhibitors of RNA binding by human eIF4H; Q15056; AID 2012; inhibition, % at 35 µM; 290,000 tested, 0.94% active; eIF4H fluorescence polarization binding assay;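 also: calls also rest on retests at 20 µM and on dose response follow-up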
PABP FP inh: PABP-poly(A) binding inhibition; P11940; 290,000 tested, 1% active; AID 2014; PABP-poly(A) RNA binding, fluorescence polarization; inhibition, % at 35 µM;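 also: calls also rest on retests at 20 µM and on dose response follow-up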
Target sequence (P11940 whole entry, looked up): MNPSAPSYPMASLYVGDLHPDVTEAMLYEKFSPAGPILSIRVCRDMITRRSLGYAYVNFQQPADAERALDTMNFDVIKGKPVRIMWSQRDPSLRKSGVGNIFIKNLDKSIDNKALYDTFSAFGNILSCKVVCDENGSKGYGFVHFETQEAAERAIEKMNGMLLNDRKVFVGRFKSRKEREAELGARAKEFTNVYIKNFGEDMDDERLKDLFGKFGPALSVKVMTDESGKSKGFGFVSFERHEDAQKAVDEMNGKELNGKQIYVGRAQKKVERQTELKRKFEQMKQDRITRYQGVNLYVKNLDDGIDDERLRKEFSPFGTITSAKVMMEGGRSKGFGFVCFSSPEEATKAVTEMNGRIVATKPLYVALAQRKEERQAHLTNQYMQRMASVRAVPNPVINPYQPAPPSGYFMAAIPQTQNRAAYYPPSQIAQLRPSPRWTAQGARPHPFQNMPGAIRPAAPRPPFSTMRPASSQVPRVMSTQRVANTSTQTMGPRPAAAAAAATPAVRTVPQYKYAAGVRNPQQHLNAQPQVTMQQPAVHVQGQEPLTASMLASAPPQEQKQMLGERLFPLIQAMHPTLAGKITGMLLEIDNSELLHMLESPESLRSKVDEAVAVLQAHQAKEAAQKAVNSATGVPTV
MLLE-PAM2 inh: inhibitors of microRNA-mediated deadenylation, human PABP1 MLLE binding; P11940; GST-MLLE / FITC-PAM2 fluorescence polarization; inhibition, % at 20 µM; 360,000 tested, 0.36% active; AID 588489; in the data active = inhibition above about 35%, passing the limit was not always enough;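 also: plate controls were DMSO wells with GST-MLLE for no effect and wells lacking GST-MLLE protein for full effect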
NS3 helicase inh: HCV NS3 helicase inhibition; NS3 helicase DNA unwinding, Cy5 molecular beacon fluorescence; inhibition, % at 10.9 µM; 290,000 tested, 0.56% active; AID 1800;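 active = inhibition above the mean of all tested compounds plus 3 SD, set per campaign, cut at about 35% in these data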;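 also: 0% = DMSO wells and 100% = thioflavine S control wells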
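test system = hepatitis C virus NS3 helicase domain fragment enzyme | reagent = annealed dual-labelled DNA beacon duplex, ATP-started | times = 1 h at 25 °C | detection = Cy5 fluorescence, 0 and 60 min reads | read-out basis = percent inhibition from t60/t0 fluorescence ratio | control set = DMSO and thioflavine S | replication = one well per compound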
ZTA DNA inh: blocks Epstein-Barr virus ZTA, an EBNA-1 counter-screen; ZTA-DNA binding, fluorescence polarization; 320,000 tested, 0.15% active; P03206; inhibition, % at 11 µM; in the data active = inhibition above about 33%
EBNA-1 inhibitor: blocks EBNA-1 binding to DNA; 300,000 tested, 0.34% active; inhibition, % at 14.8 µM; EBNA-1 DNA binding, fluorescence polarization; AID 1950; in the data active = inhibition above about 28%
The depositor's hits bear a star; ? = inconclusive; . = no result given; + = active, no number. This is a sample that favours compounds with a hit; in the whole collection about 2.1% have one here. Unless noted, no rule for the calls is given here.

SMILES	eIF4H FP inh	PABP FP inh	MLLE-PAM2 inh	NS3 helicase inh	ZTA DNA inh	EBNA-1 inhibitor
Cc1nnc(SCC2=C(C(=O)O)N3C(=O)C(NC(=O)Cc4ccccc4)C3SC2)s1 (configuration not stated)	.	.	23	.	2	.
Cc1cc(NS(=O)(=O)c2ccc(NC(=O)c3cc4c(=O)n5ccccc5nc4s3)cc2)nc(C)n1	72	+	-4	8	.	.
CCC(=O)c1ccc(OCc2ccc(C(=O)OC)cc2)c(OC)c1	-2	-4	1	3	2	2
CC1(C)Cc2cccc(OCC(=O)OCC(=O)Nc3ccc(C(N)=O)cc3)c2O1	.	.	-1	.	-2	-18
CCOC(=O)NC(=O)/C(C#N)=C/c1ccc(N(C)C)cc1	77	44*	-139	5	-5	3
CC(=O)C1=C(O)C(=O)N(c2cccc(C(=O)O)c2)C1c1ccc(F)cc1 (configuration not stated)	?	54*	-12	-5	10	11
Cc1cc(C=O)c(C)n1-c1cccc(C(=O)O)c1	80*	56	-2	-4	-6	-2
COc1ccc(CCCC(=O)N/N=C\c2cccs2)cc1	9	5	-14	1	-8	-5
COCCOC(=O)C1=C(C)NC(=O)NC1c1c(Cl)nc2ccccn2c1=O (configuration not stated)	32	0	41*	2	-4	-7
COCCn1c(=S)[nH]c2sc3c(c2c1=O)CCC(C)C3 (configuration not stated)	9	8	21	-2	-8	-13
CCOC(=O)C1=C(C)N(C)C(=O)NC1c1cc2c(cc1[N+](=O)[O-])OCO2 (configuration not stated)	93*	13*	14	-2	-1	1
O=C(Nc1ccccc1C(=O)N1CCOCC1)c1ccc([N+](=O)[O-])cc1	-7	2	1	-12	-11	0
Cc1nc(SCC(=O)O)c(C#N)c2c1CCCC2	108*	82*	-29	13	10	5
O=c1[nH]c2cc3c(cc2cc1CN(CCCO)Cc1nnnn1Cc1ccc(F)cc1)OCO3	4	-5	46*	2	-6	-6
O=C(CSc1ccc(-c2ccco2)nn1)N1CCCCC1	95	2.1*	28	-3	-13	-18
O=C(O)c1ccccc1NC(=S)NC(=O)c1cccc2ccccc12	7	8	31	3	0	-9
CN(/N=C/c1c[nH]c2ccccc12)c1cnn(-c2ccc(F)c(Cl)c2)c(=O)c1Cl	78*	70*	-92	9	-7	8
COc1ccccc1NC(=O)/C(C#N)=C/C=C/c1ccco1	?	?	14	19	2	-3
CN(C)S(=O)(=O)c1ccc(Cl)c(NC(=O)COC(=O)/C=C/c2ccco2)c1	10	72*	-28	3	-12	-5
c1ccc2c(c1)CCCN2Cc1nnc2n1CCCCC2	61*	77*	78	-4	9	7
Nc1cc(N)c(OCC(F)(F)F)cc1OCC(F)(F)F	106*	90*	18	25	5	-3
Nc1nnnn1/N=C/c1cc(Cl)ccc1O	20	21	49*	-12	-2	-11
Cc1cc2ccccc2n1CCNC(=O)C1CCCCC1	19	-16	11	-3	0	11
O=C(Nc1nc(=O)c2ccccc2s1)c1ccc(F)cc1	-3	-7	38*	3	-1	11
Cc1cc(/C=C2/C(=N)N3C(c4ccccc4)=CSC3=NC2=O)c(C)n1-c1ccccc1	90*	25*	-29	15	15	-2
SMILES	eIF4H FP inh	PABP FP inh	MLLE-PAM2 inh	NS3 helicase inh	ZTA DNA inh	EBNA-1 inhibitor
COC(C(=O)NCc1ccc(C)cc1)c1ccccc1 (configuration not stated)	-13	-4	5	-14	0	-1
O=S1(=O)CCC(NC(=S)SCCOc2ccccc2)C1 (configuration not stated)	0	-5	40*	5	11	-3
Cc1ccc(-c2cc(-c3ccccc3)c(C#N)c(N)n2)o1	?	118*	5	21	-1	3
CCc1ccc(NC(=O)C(C)OC(=O)CCN2C(=O)C3CC=CCC3C2=O)cc1 (configuration not stated)	.	.	-4	.	.	.
O=C(O)c1c2c(nc3ccccc13)/C(=C/c1ccc(O)cc1)CC2	105	-4	16	3	11	6
COc1ccc(/C(N)=N/OC(=O)/C=C/c2ccccc2)cc1	3	-3	-3	-1	6	8
Cc1ccc2c(c1)C1CN(C)CCC1N2C(=O)c1cccc(S(=O)(=O)N2CC(C)CC(C)C2)c1 (configuration not stated)	-14	5	-2	-48	6	-4
COc1ccc2nc(NC(=O)c3cccc(-c4cc5ccccc5oc4=O)c3)sc2c1	15	-14	-9	7	14	44*
COc1ccc(N2CCN(CC(=O)Nc3cc(C)cc(C)c3)CC2)cc1	-10	-16	5	4	-4	10
O=C(NNC(=O)c1cccnc1)Nc1ccc([N+](=O)[O-])cc1	-3	48	4	-5	-13	2
O=C(CSC1=NS(=O)(=O)c2cc(Cl)ccc2N1)Nc1cccc(F)c1	.	.	-2	.	1	3
Cc1ccc2c(c1)NC(c1cccs1)C1=C(CC(C)(C)CC1=O)N2 (configuration not stated)	86*	11*	6	-2	-2	-7
Cc1nnc(SCC(=O)NCc2ccco2)[nH]c1=O	57*	34*	13	1	-21	-3
COc1ccc(NC(=O)CSc2nc(O)c(Cc3ccccc3)c(=O)[nH]2)cc1	2	3	40*	6	-22	11
CCOc1ccc2c(c1)n([O-])c1c([n+]2=O)CCCC1	-3	-3	43*	-6	.	.
CCOC(=O)c1c2c3c(cccc3[nH]c1=O)C(=O)c1ccccc1-2	0	-1	11	-8	8	-5
S=C(Nc1ccc(Br)cc1Cl)N1CCN(c2ccccn2)CC1	-1	-6	-32	8	-19	22
CCCCC1SC(N)=NC1=O (configuration not stated)	.	.	-2	.	.	.
CN1CCC(N(C)S(=O)(=O)c2ccc(NC(=O)COc3ccc(F)cc3Cl)cc2)CC1	3	78*	-91	-83	-7	4
O=C(/C=C/c1ccco1)NCc1ccc(F)cc1	3	12	3	13	8	5
COc1ccc(CCNC(=O)c2cc3c(=O)n4ccccc4nc3n(Cc3ccco3)c2=N)cc1OC	87*	10	-2	-6	11	6
